Data from ChEMBL document CHEMBL6153064, “Structure-based discovery of novel diarylpyrimidines as potent and selective Non-Nucleoside reverse transcriptase inhibitors: From CH(CN)-Biphenyl-Diarylpyrimidines to CNNH2-Biphenyl-Diarylpyrimidines” (Eur J Med Chem, 2025).

How the values were obtained:
[1] = system: Human immunodeficiency virus 1; test: Antiviral activity against wild type HIV-1 IIIB infected in human MT4 cells […]; format: functional, organism-based; conditions: Human immunodeficiency virus 1, IIIB
[2] = Stability in human plasma assessed as half life; format: ADME, cell-free
[3] = Acute toxicity in ICR mouse assessed as brain lesion at 2 g/Kg, po measured after 14 days; format: organism-based; conditions: in vivo, 2000 mg/kg, 336 h, time 14 day
Method in brief: (§1)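 ICR mice, female and male, received one oral 2 g/kg dose. On day 14 after dosing they were dissected, and organs were examined by histopathology against a control group.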

[4] = Cytotoxicity against human MT4 cells by MTT assay; format: toxicity, cell-based
[5] = Acute toxicity in ICR mouse assessed as change in AST level at 2 g/Kg, po measured after 14 days; format: organism-based; conditions: in vivo, 2000 mg/kg, 336 h, time 14 day
Method in brief: (§2)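 ICR mice of both sexes received a single oral 2 g/kg dose. On day 14 after dosing, blood was examined for ALT, AST, CREA, UREA and CKMB and compared with control groups.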

[6] = Stability in human plasma assessed as parent compound remaining measured immediately; format: ADME, cell-free; conditions: read-out: Stability
[7] = Stability in human plasma assessed as parent compound remaining measured at 60 mins; format: ADME, cell-free; conditions: read-out: Stability
[8] = system: Human immunodeficiency virus 1; test: Antiviral activity against HIV-1 harboring E138K mutant infected in human MT4 cells […]; format: functional, organism-based; conditions: Human immunodeficiency virus 1, MT4
[9] = Acute toxicity in ICR mouse assessed as lung lesion at 2 g/Kg, po measured after 14 days; format: organism-based; conditions: in vivo, 2000 mg/kg, 336 h, time 14 day; method in brief: as §1
[10] = Acute toxicity in ICR mouse assessed as liver lesion at 2 g/Kg, po measured after 14 days; format: organism-based; conditions: in vivo, 2000 mg/kg, 336 h, time 14 day; method in brief: as §1
[11] = system: Human immunodeficiency virus 1; test: Antiviral activity against HIV-1 harboring K103N mutant infected in human MT4 cells […]; format: functional, organism-based; conditions: Human immunodeficiency virus 1, MT4
[12] = Acute toxicity in ICR mouse assessed as spleen lesion at 2 g/Kg, po measured after 14 days; format: organism-based; conditions: in vivo, 2000 mg/kg, 336 h, time 14 day; method in brief: as §1
[13] = Stability in human plasma assessed as parent compound remaining measured at 120 mins; format: ADME, cell-free; conditions: read-out: Stability
[14] = Acute toxicity in ICR mouse assessed as change in ALT level at 2 g/Kg, po measured after 14 days; format: organism-based; conditions: in vivo, 2000 mg/kg, 336 h, time 14 day; method in brief: as §2
[15] = Stability in human plasma assessed as parent compound remaining measured at 15 mins; format: ADME, cell-free; conditions: read-out: Stability
[16] = Acute toxicity in ICR mouse at 2 g/Kg, po measured for 2 weeks; format: organism-based; conditions: in vivo, 2000 mg/kg, 336 h
Method in brief: (§3)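 Healthy female and male ICR mice were given a single oral dose of 2 g/kg. Growth, death and toxic symptoms were followed over 2 weeks and compared with a control group.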

[17] = Metabolic stability in human microsomes assessed as intrinsic clearance; format: ADME, Microsome; conditions: read-out: CLH
Method in brief: (§4)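 Incubation with human liver microsomes; half-life obtained from depletion fit (R² reported), intrinsic clearance expressed per mg microsomal protein (μL/min/mg) and scaled to liver (mL/min/kg).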

[18] = Selectivity index, ratio of CC50 for cytotoxicity against human MT4 cells to EC50 for antiviral activity against wild type HIV-1 IIIB infected in human MT4 cells; format: toxicity, cell-based; conditions: read-out: Ratio CC50/EC50
Method in brief: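 Selectivity index calculated as CC50/EC50 ratio, both values from MTT viability readout in MT-4 cells, antiviral arm using wild-type HIV-1 IIIB.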

[19] = Acute toxicity in ICR mouse assessed as change in CREA level at 2 g/Kg, po measured after 14 days; format: organism-based; conditions: in vivo, 2000 mg/kg, 336 h, time 14 day; method in brief: as §2
[20] = Stability in human plasma assessed as parent compound remaining measured at 30 mins; format: ADME, cell-free; conditions: read-out: Stability
[21] = Stability in human plasma assessed as parent compound remaining measured at 300 mins; format: ADME, cell-free; conditions: read-out: Stability
[22] = biological target: Human immunodeficiency virus type 1 reverse transcriptase (Human immunodeficiency virus 1, UniProt Q72547); test: Inhibition of wild type HIV-1 Reverse transcriptase
[23] = system: Human immunodeficiency virus 1; test: Antiviral activity against HIV-1 harboring Y188L mutant infected in human MT4 cells assessed as inhibition of virus-induced cytopathic effect by MTT assay; conditions: Human immunodeficiency virus 1, MT4
[24] = Acute toxicity in ICR mouse assessed as adverse symptoms at 2 g/Kg, po measured for 2 weeks; format: organism-based; conditions: in vivo, 2000 mg/kg, 336 h; method in brief: as §3
[25] = system: Human immunodeficiency virus 1; test: Potency index, ratio of Efavirenz EC50 to test compound EC50 for antiviral activity against HIV-1 harboring Y188L mutant infected in human MT4 cells […]; format: functional
[26] = Acute toxicity in ICR mouse assessed as […] kidney at 2 g/Kg, po measured after 14 days; format: organism-based; conditions: in vivo, 2000 mg/kg, 336 h, time 14 day; method in brief: as §1
[27] = Acute toxicity in ICR mouse assessed as heart lesion at 2 g/Kg, po measured after 14 days; format: organism-based; conditions: in vivo, 2000 mg/kg, 336 h, time 14 day; method in brief: as §1
[28] = system: Human immunodeficiency virus 1; test: Antiviral activity against HIV-1 harboring Y181C mutant infected in human MT4 cells […]; format: functional, organism-based; conditions: Human immunodeficiency virus 1, MT4
[29] = Metabolic stability in human liver microsomes assessed as half life; format: ADME, Microsome; method in brief: as §4
[30] = Acute toxicity in ICR mouse assessed as change in CKMB level at 2 g/Kg, po measured after 14 days; format: organism-based; conditions: in vivo, 2000 mg/kg, 336 h, time 14 day; method in brief: as §2
[31] = system: Human immunodeficiency virus 1; test: Potency index, ratio of Efavirenz EC50 to test compound EC50 for antiviral activity against HIV-1 harboring K103N mutant infected in human MT4 cells […]; format: functional
[32] = Acute toxicity in ICR mouse assessed as animal death at 2 g/Kg, po measured for 2 weeks; format: organism-based; conditions: in vivo, 2000 mg/kg, 336 h; method in brief: as §3
[33] = system: Human immunodeficiency virus 1; test: Antiviral activity against HIV-1 harboring L100I mutant infected in human MT4 cells […]; format: functional, organism-based; conditions: Human immunodeficiency virus 1, MT4
[34] = Acute toxicity in ICR mouse assessed as change in UREA level at 2 g/Kg, po measured after 14 days; format: organism-based; conditions: in vivo, 2000 mg/kg, 336 h, time 14 day; method in brief: as §2
[35] = system: Human immunodeficiency virus 1; test: Potency index, ratio of Nevirapine EC50 to test compound EC50 for antiviral activity against HIV-1 harboring E138K mutant infected in human MT4 cells […]; format: functional

With `COc1cc(-c2ccc(C#N)cc2)ccc1/C(=N\N)c1ccnc(Nc2ccc(C#N)cc2)n1` the EC50 [1] was 5 nM, the half-life [2] was > 300 min and the Activity [3] was “Non-toxic”. For the same compound, the CC50 [4] was 54000 nM, the Activity [5] was “Non-toxic” and the remaining at 0 min [6] was 100%. For the same compound, the remaining at 1 h [7] was 101%, the EC50 [8] was 21 nM and the Activity [9] was “Non-toxic”. The Activity [10] was “Non-toxic”, the EC50 [11] was 10 nM and the Activity [12] was “Non-toxic”. For the same compound, the remaining at 2 h [13] was 98.2%, the Activity [14] was “Non-toxic” and the remaining at 0.25 h [15] was 104%. The Activity [16] was “Non-toxic”, the microsomal CLint [17] was 37 µL/min/mg and the selectivity ratio [18] was 11000. The Activity [19] was “Non-toxic”, the remaining at 0.5 h [20] was 101% and the remaining at 5 h [21] was 94.7%. For the same compound, the IC50 [22] was 81 nM, the EC50 [23] was 148 nM and the Activity [24] was “Non-toxic”. The “Ratio EC50” value [25] was 2, the Activity [26] was “Non-toxic” and the Activity [27] was “Non-toxic”. For the same compound, the EC50 [28] was 22 nM, the half-life [29] was 37.5 min and the Activity [30] was “Non-toxic”. For the same compound, the “Ratio EC50” value [31] was 8.6, the Activity [32] was “Non-toxic” and the EC50 [33] was 7 nM. For the same compound, the Activity [34] was “Non-toxic” and the “Ratio EC50” value [35] was 7.5.
